Our source for the Activity, inhibition and IC50 values is ChEMBL document CHEMBL4177753, “Structural Modification of Natural Product Ganomycin I Leading to Discovery of a α-Glucosidase and HMG-CoA Reductase Dual Inhibitor Improving Obesity and Metabolic Dysfunction in Vivo” (J Med Chem, 2018).

Each structure is given as a SMILES string. Activity calls are given as the source filed them. The calls are words filed in the database; no cut-off is given here.

The subject of data set [1] is Mus musculus. As to the kind of experiment: Upregulation of Il10 mRNA expression in ob/ob mouse ileum at 3 mg/kg administered daily via oral gavage for 31 days by RNA-seq analysis. It is filed as functional, organism-based.
Data set [2] concerns Mus musculus. As to the kind of experiment: In vivo inhibition of alpha-glucosidase activity in ob/ob mouse assessed as reduction of blood glucose AUC at 0.3 to 3 mg/kg administered daily via oral gavage for 30 days by OSTT. It is filed as functional, organism-based. The gist of the method: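 Male ob/ob mice given 0.3–3.0 mg/kg daily by gavage; after overnight fast, sucrose (OSTT) or maltose (OMTT) 4.0 g/kg given orally; blood glucose by glucose meter at 0, 40, 80 and 120 min; AUC calculated from the time course.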

Data set [3] concerns Mus musculus. As to the kind of experiment: Upregulation of Muc-1 mRNA expression in ob/ob mouse ileum at 3 mg/kg administered daily via oral gavage for 31 days by RNA-seq analysis. The format is functional, organism-based.
Data set [4] relates to Mus musculus. As to the kind of experiment: Toxicity in C57BL/6J mouse assessed as effect on organ coefficients at 30 mg/kg administered daily via oral gavage for 3 months. The format is organism-based. Particulars: in vivo. In short, it runs like this: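 Long-term safety study in C57BL/6J mice, 20 male and 20 female, sorted by gender, blood glucose and body weight into four groups (n = 10 each). Treated groups of each sex got 30.0 mg/kg daily by oral gavage in soybean vehicle. Vehicle groups got an equal volume of soybean. Dosing ran three months, with behavior, survival, body weight, blood glucose, liver function and organ coefficients recorded.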

The test system of data set [5] is Mus musculus. As to the kind of experiment: Hypoglycemic activity in ob/ob mouse assessed as decrease in fasting blood glucose levels administered daily via oral gavage for 28 days. It is filed as functional, organism-based. In short, it runs like this:
(§1)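 Male ob/ob mice, n = 10 per group, daily gavage at 0.3, 1.0 or 3.0 mg/kg in soybean vehicle. Fasting and free-diet blood glucose and HbA1c measured.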

The subject of data set [6] is Mus musculus. Description: Hypoglycemic activity in C57BL/6J DIO mouse assessed as increase in insulin sensitive index at 0.3 to 3 mg/kg administered daily via oral gavage for 5 weeks. The format is functional, organism-based. In short, it runs like this: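 Male high-fat-diet C57BL/6J mice, daily gavage at 0.3–3.0 mg/kg for 5 weeks. ISI calculated as […].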

Data set [7] deals with Mus musculus. Description: Decrease in nitrate levels in ob/ob mouse colonic lumen at 3 mg/kg administered daily via oral gavage for 31 days by Griess assay. It is filed as functional, organism-based. In short, it runs like this:
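Male ob/ob mice dosed daily by gavage in soybean vehicle. Nitrate measured in intestinal contents by Griess assay.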
(The Griess reaction detects nitrite, a stable product of nitric oxide.)

Data set [8] relates to Mus musculus. As to the kind of experiment: Hypolipidemic activity in antibiotic-treated ob/ob mouse assessed as decrease in plasma total cholesterol levels at 3 mg/kg administered daily via oral gavage for 3 weeks. The format is functional, organism-based. The gist of the method: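 Male ob/ob mice pretreated three weeks with ampicillin (1 g/L), vancomycin, neomycin, gentamycin and erythromycin. Groups of n = 8 given 3.0 mg/kg/day orally in soybean vehicle versus vehicle. Plasma and hepatic lipids, fasting glucose, OGTT (glucose 2 g/kg after overnight fast) and HbA1c measured.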

Data set [9] concerns Mus musculus. As to the kind of experiment: Hypolipidemic activity in ob/ob mouse assessed as decrease in serum AST levels at 0.3 to 3 mg/kg administered daily via oral gavage for 31 days. The format is functional, organism-based.
The test system of data set [10] is Mus musculus. Description: Antiobesity activity in antibiotic-treated ob/ob mouse assessed as reduction in cumulative food intake at 3 mg/kg administered daily via oral gavage for 18 days. The format is functional, organism-based. The gist of the method:
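Male ob/ob mice given drinking water with ampicillin (1 g/L), vancomycin and other antibiotics for three weeks. Groups of n = 8 were dosed at 3.0 mg/kg/day by mouth in soybean vehicle, alongside non-antibiotic ob/ob groups. Weight gain and food intake recorded.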

For data set [11], the system named is Mus musculus. As to the kind of experiment: Hypolipidemic activity in ob/ob mouse assessed as decrease in liver LDL-C levels at 0.3 to 3 mg/kg administered daily via oral gavage for 31 days. The format is functional, organism-based.
In data set [12] the test system is Mus musculus. As to the kind of experiment: Hypolipidemic activity in ob/ob mouse assessed as decrease in plasma LDL-C levels at 3 mg/kg administered daily via oral gavage for 31 days relative to vehicle-treated control. The format is functional. On the set-up: scale not given: the % may be the effect or the level left.
Data set [13] has as its system Mus musculus. Description: Hypoglycemic activity in ob/ob mouse assessed as decrease in HbA1c levels administered daily via oral gavage for 31 days. It is filed as functional, organism-based. In short, it runs like this:
as §1

Data set [14] concerns the target T1, 3-hydroxy-3-methylglutaryl-coenzyme A reductase (Sus scrofa) (UniProt Q1W675).
T1 sequence (whole entry): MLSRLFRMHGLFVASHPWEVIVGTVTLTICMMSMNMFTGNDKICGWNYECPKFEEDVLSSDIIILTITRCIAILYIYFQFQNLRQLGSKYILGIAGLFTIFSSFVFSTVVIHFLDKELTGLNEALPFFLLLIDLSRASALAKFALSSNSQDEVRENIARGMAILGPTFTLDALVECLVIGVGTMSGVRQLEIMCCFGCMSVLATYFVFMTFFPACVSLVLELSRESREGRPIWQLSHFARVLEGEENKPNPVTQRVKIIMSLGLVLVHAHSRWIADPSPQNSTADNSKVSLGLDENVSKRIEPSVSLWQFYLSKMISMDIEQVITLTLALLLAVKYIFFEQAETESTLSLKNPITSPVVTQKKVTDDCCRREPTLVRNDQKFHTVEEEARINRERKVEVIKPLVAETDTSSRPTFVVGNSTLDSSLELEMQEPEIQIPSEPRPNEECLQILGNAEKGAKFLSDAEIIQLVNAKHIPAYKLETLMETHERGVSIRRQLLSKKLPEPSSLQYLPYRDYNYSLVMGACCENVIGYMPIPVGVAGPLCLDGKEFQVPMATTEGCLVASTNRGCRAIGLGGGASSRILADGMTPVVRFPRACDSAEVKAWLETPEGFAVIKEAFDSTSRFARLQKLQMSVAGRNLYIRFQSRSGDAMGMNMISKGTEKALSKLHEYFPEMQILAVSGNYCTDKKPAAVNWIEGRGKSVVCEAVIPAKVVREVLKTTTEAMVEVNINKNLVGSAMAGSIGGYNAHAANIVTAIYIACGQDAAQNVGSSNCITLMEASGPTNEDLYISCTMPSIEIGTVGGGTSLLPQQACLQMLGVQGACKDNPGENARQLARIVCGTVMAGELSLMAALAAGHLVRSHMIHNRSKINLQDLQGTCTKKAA
As to the kind of experiment: (§2) Inhibition of pig liver microsomal HMG-CoA reductase by colorimetric method. The gist of the method:
(§3)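 Pig liver microsomal HMG-CoA reductase; compounds tested at several concentrations, each in triplicate; control uses phosphate buffer instead of compound, blank uses buffer instead of enzyme. Absorbance read at 405 nm; % inhibition from blank-corrected OD of test versus control; IC50 fitted from the inhibition-concentration series.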
On the technique in general: Liver microsomes are vesicles of endoplasmic reticulum, rich in cytochrome P450 enzymes.

Data set [15] concerns the target T2, 3-hydroxy-3-methylglutaryl-coenzyme A reductase (Sus scrofa, UniProt Q1W675).
T2 sequence (Q1W675 whole entry): T1 sequence (whole entry)
Described as §2. The gist of the method: as §3

The subject of data set [16] is Mus musculus. Description: Upregulation of Muc-5 mRNA expression in ob/ob mouse ileum at 3 mg/kg administered daily via oral gavage for 31 days by RNA-seq analysis. It is filed as functional, organism-based.
The test system of data set [17] is Mus musculus. Description: Hypolipidemic activity in C57BL/6J DIO mouse assessed as decrease in serum total cholesterol levels at 0.3 to 3 mg/kg administered daily via oral gavage for 5 weeks. It is filed as functional, organism-based. The gist of the method: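 High-fat-diet male C57BL/6J mice, n = 8 per group, daily gavage at 0.3–3.0 mg/kg in soybean vehicle for 5 weeks. Serum total cholesterol, triglycerides and free fatty acids measured.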

The nature of data set [18]: Inhibition of rat small intestinal mucosal alpha-glucosidase using p-nitrophenyl-alpha-D-glucopyranoside as substrate after 40 mins by colorimetric method. In short, it runs like this:
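Rat small intestinal mucosal α-glucosidase; several compound concentrations, each run three times in parallel; phosphate-buffer control replaces compound, blank replaces enzyme. Absorbance at 405 nm; % inhibition = blank-corrected OD of test versus control; IC50 derived from the concentration gradient.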

By IC50 is commonly meant the concentration that gives 50% inhibition. Regarding `CC(C)=CCC/C(C)=C/CCC1=C[C@H](c2ccc(C(C)(C)C)cc2)OC1=O`, the outcome with Mus musculus [1], with Mus musculus [3], in the data set on Mus musculus [6], in the data set with Mus musculus [7], in the data set with Mus musculus [9] and in the data set on Mus musculus [11] was Active. The outcome with Mus musculus [16] and in the data set with Mus musculus [17] was Active. Also, in the data set with Mus musculus [2], the inhibition entry was “Active”. For the same compound, the Activity entry in the data set on Mus musculus [4] was “Non-Toxic”; with Mus musculus [5], “Dose-dependent effect”; with Mus musculus [12] it was 51%; in the data set with Mus musculus [13], “Dose-dependent effect”. Further, the outcome in the data set on Mus musculus [8] and in the data set with Mus musculus [10] was inactive. Also, the inhibition result in [14] was “Dose-dependent effect”. The IC50 amounted to 5820 nM in data set [15] and 60 nM in data set [18].
